# An excerpt weighted towards active compounds, which were near 3% of everything screened.
# BB579 growth dn = reduces growth of yeast BB579 in restrictive medium | actives 0.51% (n = 140,000) | S. cerevisiae BB579 growth, OD615, 48 h | inhibition, % at 10 µM | AID 804;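 active = inhibition above a set limit, 3 SD over the mean compound inhibition, cut at about 44% in these data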
#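 Assay system – yeast BB579 (DeaD) · Dosing – single compound dose of 10 µM, 0.25% DMSO final · Detection – OD615 turbidity measurement · Buffer or medium – CSMM-D restrictive synthetic medium containing dextrose (glucose) · Benchmarks – positive control amphotericin B 10 µg/mL · Incubation – 48 h exposure, 30 °C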
# Ins promoter up = MIN6 insulin promoter up-regulation; MIN6 insulin promoter-GFP reporter, high-content imaging; active compounds read high; actives 0.3% (n = 190,000); z-score at 5 µM; AID 1625;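 active = z-score above 3 at 5 µM with at least 500 cells counted in the well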
# Yeast lifespan up = yeast lifespan extension; S. cerevisiae growth with nicotinamide, OD615; deaD strain in restrictive glucose medium; inhibition of the nicotinamide effect, % at 10 µM; actives 0.68% (n = 130,000); AID 775;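 active = inhibition above a set limit, placed 3 SD over the median of all compounds, cut at about 26% in these data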;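 also: 0% = nicotinamide-treated wells and 100% = cells grown without nicotinamide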
#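 assay system = DeaD-strain S. cerevisiae | measured by = absorbance at 615 nm | probe or stimulus = nicotinamide 1.5 mM | buffer or medium = CSMM-D glucose medium, restrictive | times = 48 h at 30 °C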
# Insulin prom inh = TRM-6 insulin promoter activity inhibition; TRM-6 cells, insulin promoter-eGFP reporter, imaging; reporter expression induced with tamoxifen; inhibition, % at 2 µM; actives 0.9% (n = 130,000);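 active = inhibition above the mean plus 3 SD, with well images judged a real hit on visual review, cut at about 60% in these data, passing the limit was not always enough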
# RAM inhibit = inhibitors of the yeast RAM network; S. cerevisiae dse1pr::URA3 reporter, 5-FOA growth OD615, 2 d; analog-sensitive cbk1-as2 kinase mutant strain; inhibition, % at 50 µM; actives 1.8% (n = 190,000);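 active = inhibition above a set limit, 3 SD over mean compound inhibition, cut at about 8.4% in these data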;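 also: 0% = DMSO-only wells with no growth and 100% = 10 µM 1-NA-PP1 full growth; inhibition rescues growth on 5-FOA so higher OD means more RAM inhibition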
# Numbers without * were called inactive; ? = inconclusive; nt = no result given.
SMILES,BB579 growth dn,Ins promoter up,Yeast lifespan up,Insulin prom inh,RAM inhibit
Cc1ccc(OCc2nnc(SCc3ccc(C#N)cc3)n2-c2ccc(C)cc2)cc1,-29.0,-0.66,1.5,-27.8,8.5*
CCOC(=O)N1CCC(N2CCN(S(=O)(=O)c3ccc([N+](=O)[O-])cc3)CC2)CC1,nt,-0.38,nt,nt,nt
Cc1ccc(-n2nnnc2SCC(=O)NC2CCCc3ccccc32)cc1 (stereo not given),-27.4,0.06,-4.7,16.7,4.8
O=C(COC(=O)/C=C/c1ccco1)NCCc1ccccc1,nt,-0.18,nt,-50.0,0.8
N#CC(c1cccc(Cl)c1)c1ccc2c(C(F)(F)F)cc(C(F)(F)F)nc2n1 (stereo not given),63.5*,?,-10.6,-57.1,4.4
OCC1(Cc2ccccc2)CCCN(Cc2c[nH]c3ccccc23)C1 (stereo not given),nt,0.32,nt,nt,1.1
O=C(NC1CC1)C1=C[C@@H](c2ccc3c(c2)OCO3)C[C@@H](OCc2ccc(CO)cc2)O1,nt,-0.37,nt,nt,2.0
O=[N+]([O-])/C=C/c1cn(Cc2ccccc2)c2ccccc12,12.1,0.81,10.5,62.5,-0.1
COc1ccc(N2CCN(S(=O)(=O)c3cnc[nH]3)CC2)cc1,nt,-0.07,nt,nt,nt
Nc1cc2sc(-c3ccc(C(=O)O)cc3)nc2cc1Cl,-19.6,-0.48,-5.1,-33.3,4.0
Cc1c(C(=O)N2CCCC2)sc(NC(=O)c2ccc(Cl)cc2)c1C#N,-28.3,0.29,nt,-151.2,0.4
CC(=O)Nc1ncnc2c1c(-c1ccc(Cl)cc1)nn2C(C)(C)C,nt,0,nt,nt,8.9*
CN=c1scc(-c2cccs2)n1/N=C/c1ccc(O)c(O)c1O,-19.4,-0.38,-5.9,nt,0.3
CC1(C)CC(N2CCN(CCO)CC2)=CC(=S)N1,nt,0.29,nt,nt,nt
O=C(CSc1cccc[n+]1[O-])Nc1cccc(Oc2ccccc2)c1,nt,0.06,nt,nt,0.4
CC12CN3CC(C)(CN(C1)C3c1cc(Br)ccc1O)C2=O (stereo not given),-20.2,-0.5,8.6,-44.4,-1.0
CC(C)n1c(C(O)c2ccc3c(c2)OCO3)nc2ccccc21 (stereo not given),-29.3,0.25,-7.9,-21.2,-0.4
O=S(=O)(c1ccc(OCC2CO2)cc1)c1ccc(OCC2CO2)cc1 (stereo not given),nt,0.43,nt,-400.0,0.2
Cc1c(N=NC2=C(O)CC(C)(C)CC2=O)c(=O)n(-c2ccccc2)n1C,nt,-0.27,nt,38.1,1.1
Cc1cc(C)c2nc(NNC(=O)c3cc(-c4cccs4)nc4ccccc34)sc2c1,-14.1,3.73*,-0.4,?,2.8
CCc1ccc(N=CC23c4ccccc4C(c4ccccc42)C2C(=O)N(c4ccc(OC)cc4)C(=O)C23)cc1 (stereo not given),-21.9,nt,28.6*,22.0,3.5
CCNc1nc(NCC)nc(N(n2cnnc2)S(=O)(=O)c2ccc(C)cc2)n1,11.2,-0.16,10.4,80.0*,-0.6
Cc1ccc(S(=O)(=O)Oc2ccccc2/C=N/NC(N)=S)cc1,-31.7,-1.49,11.2,-102.7,9.1*
COc1ccc(-n2cc(C(=O)O)c3ccccc3c2=O)cc1,-22.7,-0.23,0.2,-75.9,1.5
COc1ccc(NC(=O)N2CCN(c3cccc(C(F)(F)F)c3)CC2)cc1,-31.2,nt,-14.5,75.3*,3.3
SMILES,BB579 growth dn,Ins promoter up,Yeast lifespan up,Insulin prom inh,RAM inhibit
COC(=O)c1sc2nc(C)c([N+](=O)[O-])c(C)c2c1N,-1.0,nt,-5.6,nt,2.5
COc1ccc(NC(=O)COC(=O)/C=C/c2cnc3ccccc3n2)cc1,nt,nt,nt,nt,1.1
C=CCc1cccc([C@@H]2[C@@H](C)CC[C@H]3C(=O)N4[C@@H](c5cc(OC)c(OC)c(OC)c5)c5[nH]c6ccccc6c5C[C@H]4C(=O)N23)c1,-11.4,0.13,-1.1,-52.4,3.7
CN(C)c1ccnc(Oc2ccccc2)c1C#N,-24.8,0.46,-15.6,13.8,2.7
Cc1ccc(Cn2cc(C(=O)c3ccc(F)cc3)c(=O)c3cc4c(cc32)OCCO4)cc1,-24.1,0.51,4.5,-65.0,10.3*
CCOc1ccc(OCC)c(NC(=O)CN2CCN(c3cccc(C)c3)CC2)c1,-18.5,nt,0.5,11.5,1.5
CC(C)(C)c1ccc(C(=O)CC(=O)c2cc(Cl)ccc2O)cc1,-26.5,-0.93,-2.9,3.1,10.4*
N#Cc1ccccc1Cn1cc(/C=C/[N+](=O)[O-])c2ccccc21,-2.2,1.41,34.5*,-24.1,5.9
COc1ccc(C2c3c(-c4ccccc4)n[nH]c3C(=O)N2c2ccc(C(=O)O)cc2)cc1 (stereo not given),nt,0.22,nt,nt,nt
COc1ccc(C(=O)Nc2ccc3c4c(cccc24)CC3)cc1,-10.5,1.44,-17.8,100.0*,3.3
CC(C)Nc1nc(NC(C)C)nc(N(C)C(N)=O)n1,-21.1,0.15,-7.3,72.7*,-0.4
Cc1cc(C(=O)Oc2cccnc2)ccc1[N+](=O)[O-],-9.8,-0.21,0.9,83.3*,1.6
CCN1C(=O)/C(=C2/C(=O)N3c4c(cc(OC(C)=O)cc42)C(C)=CC3(C)C)SC1=S,-29.5,-0.35,3.3,52.8,8.7*
CC(=O)Nc1ccc(NS(=O)(=O)c2ccc(Cl)c(C(=O)O)c2)cc1,-42.0,0.34,-10.9,79.2*,0.5
O=C(Cn1nc(-c2ccccc2)c2ccccc2c1=O)Nc1cccnc1,-39.7,-0.24,-7.4,76.7*,1.9
COc1ccc(Oc2cccc(Cl)c2CNC(=O)CCC(=O)O)cc1,nt,-0.51,nt,nt,nt
Cc1cc(SCCOc2ccccc2)nc(N)n1,-5.3,3.13*,-15.7,48.6,-0.7
CCOC(=O)C1=NN(c2ccccc2)C(=O)/C1=C\c1ccc(N(C)C)cc1,-40.2,0.17,3.5,nt,3.7
COc1ccc(Nc2nc(N)nc(CSC(=S)N3CCCCC3C)n2)cc1 (stereo not given),nt,-0.42,nt,nt,nt
Cc1nn(Cc2ccccc2)c(Cl)c1C(=O)OC(C)C#N (stereo not given),nt,-0.14,nt,nt,2.2
COc1ccc(-c2cn3ccc4ccccc4c3n2)cc1,4.8,0.68,nt,76.9*,-0.2
CCOCCn1c(=NC(=O)c2cc3ccccc3oc2=O)sc2cc(S(N)(=O)=O)ccc21,-10.0,0.45,1.4,-20.0,8.9*
CCSc1nc2cc(OC)c(OC)cc2c(=O)n1CCc1ccccc1,-47.0,nt,-1.1,-26.7,8.6*
CCOC(=O)c1cccc(NC(=O)Nc2ccc3c(c2)C(=O)OC3)c1,nt,-0.36,nt,nt,nt
CCn1cc(Cl)c(C(=O)N2N=C3/C(=C/c4cccs4)CCCC3C2c2cccs2)n1 (stereo not given),-53.4,-1.72,nt,-61.5,10.5*
SMILES,BB579 growth dn,Ins promoter up,Yeast lifespan up,Insulin prom inh,RAM inhibit
COc1cc(OC)cc(C(=O)NCc2cccnc2)c1,-62.0,0.59,-10.2,22.2,1.3
Cc1cc(C(F)(F)F)n(-c2nc(C(=O)NN)cs2)n1,nt,0.06,nt,nt,1.4
N#Cc1ccc(OCC(=O)N/N=C/C2CC=CCC2)cc1 (stereo not given),nt,0.29,nt,nt,-0.1
Cn1ncc(C#N)c1/N=C/N1CCCCCC1,-23.9,-0.11,-8.5,-26.5,0.1
Cc1ccc(N=Cc2c(O)ccc3ccccc23)cc1F,5.3,0.41,35.9*,-20.0,0.0
O=C(Nc1ccn(Cc2ccc(Cl)cc2)n1)c1ccc2c(c1)OCO2,-26.8,0.22,-15.3,76.9*,0.8
C=C(C)CSc1cc(C)nc2c(-c3ccccc3)c(C)nn12,nt,-0.74,nt,nt,nt
Cc1ccc(OCCn2cc(/C(N)=N/O)c3ccccc32)cc1C,-40.2,-0.71,25.0,nt,0.7
O=C(Nc1cccs1)Nc1ccc(Br)cc1F,-56.8,0.91,-5.7,70.4*,3.6

# Source: PubChem
